Measurements published in ChEMBL document CHEMBL4396943, “The tetrahydroxanthone-dimer phomoxanthone A is a strong inducer of apoptosis in cisplatin-resistant solid cancer cells” (Bioorg Med Chem, 2019).
Activity calls are given as the source filed them. No cut-off for these calls is given here.

Assays:
A2780 [1] = assay: Cell cycle arrest in human A2780 cells assessed as accumulation at G1 phase incubated for 24 hrs by propidium iodide staining based flow cytometry; type: functional
Method in brief: (§1)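 After 24 h exposure, cells washed in ice-cold PBS. About 2 million cells fixed in cold 70% ethanol at −20 °C for at least 24 h. Stained with 0.1% Triton X-100, 200 µg/ml RNase A and 20 µg/ml propidium iodide in PBS, 15 min at 37 °C in the dark. DNA content read by flow cytometry with doublet discrimination. Medium as untreated control, paclitaxel as G2/M control. Three independent experiments.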

[2] = Antiproliferative activity against human Cal27CisR cells assessed as reduction in cell viability incubated for 72 hrs by MTT assay; type: functional, cell-based
Method in brief: (§2)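 Cells seeded overnight in 96-well plates, then exposed to increasing concentrations (compound dissolved in DMSO, diluted in medium) for the stated time. MTT (5 mg/ml in PBS) added for 15 min, formazan dissolved in DMSO, absorbance read at 544 nm minus 690 nm background. IC50 = concentration giving 50% signal decrease. At least three independent experiments in triplicate.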

A2780cisR [3] = assay: Effect on ROS generation in human A2780cisR cells at 316 nM incubated for 18 hrs by H2DCFDA staining based flow cytometry; type: functional, cell-based
Method in brief: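 Cells plated in 24-well plates (about 150,000/well) overnight, then exposed 18 h. Washed and moved to phenol red-free, serum-free RPMI-1640, then loaded with 10 µM H2DCF-DA for 30 min at 37 °C in the dark. One aliquot read directly, the other after 250 µM H2O2 for 1 h at 37 °C. DCF fluorescence read by flow cytometry. Three independent experiments.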

KYSE-510 = assay: Potency index, ratio of cisplatin IC50 to compound IC50 for antiproliferative activity in cisplatin resistant human KYSE-510 cells assessed as reduction in cell viability incubated for 72 hrs by MTT assay; type: functional
Method in brief: (§3)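 Cells seeded in 96-well plates overnight, exposed 72 h to increasing concentrations. MTT (5 mg/ml) added for 15 min, formazan dissolved in DMSO, absorbance read at 544 nm with 690 nm background subtracted. IC50 is the concentration reducing signal by 50%. Three independent experiments in triplicate. CisR sublines made by weekly intermittent cisplatin exposure for 24–30 weeks.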

J82 [4] = assay: Cell cycle arrest in cisplatin resistant human J82 cells assessed as accumulation at G1 phase at 5 uM incubated for 24 hrs by propidium iodide staining based flow cytometry (reference value: 78.1%); type: functional; method in brief: as §1
Homo sapiens [5] = species: Homo sapiens; assay: Ratio of IC50 for induction of mitochondrial membrane depolarization in cisplatin resistant human J82 cells to IC50 for induction of mitochondrial membrane depolarization in human A2780cisR cells after 2 hrs by TMRE staining based flow cytometry; type: functional, cell-based
Method in brief: (§4)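 Cells seeded overnight; complete medium swapped for FBS-free medium just before treatment to avoid TMRE ester cleavage. Exposure to PXA for 1 h, 2 h or 24 h. TMRE staining 20 min, cells collected by trypsinisation, ΔΨm read by flow cytometry. Medium served as negative control, 20 µM CCCP as positive control. Mean ± SEM reported.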

A2780 [6] = assay: Induction of apoptosis in human A2780 cells assessed as depolarization of mitochondrial membrane potential afer 24 hrs by TMRE staining based flow cytometry; type: functional, cell-based
Method in brief: (§5)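 Cells seeded overnight; medium switched to FBS-free just before treatment to avoid TMRE ester cleavage. Exposure 1 h, 2 h or 24 h, then TMRE staining for 20 min. Cells trypsinized, centrifuged at 4 °C and read by flow cytometry. Medium as negative control, 20 µM CCCP as positive control. […]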

A2780cisR [7] = assay: Cell cycle arrest in human A2780cisR cells assessed as accumulation at G1 phase at 1 uM incubated for 24 hrs by propidium iodide staining based flow cytometry (reference value: 68.7%); type: functional; method in brief: as §1
K562 [8] = assay: Antiproliferative activity against human K562 cells assessed as reduction in cell viability incubated for 72 hrs by MTT assay; type: functional, cell-based; details: K562, 72 h; method in brief: as §2
A2780 [9] = assay: Induction of apoptosis in human A2780 cells assessed as decrease in mitochondrial membrane potential at 1 uM incubated for 24 hrs by TMRE staining based flow cytometry; type: functional, cell-based; method in brief: as §5
MDA-MB-231 = assay: Antiproliferative activity against cisplatin-resistant human MDA-MB-231 cells assessed as reduction in cell viability incubated for 72 hrs by MTT assay; type: functional, cell-based; details: MDA-MB-231, 72 h; method in brief: as §2
A2780cisR [10] = assay: Induction of apoptosis in human A2780cisR cells assessed as depolarization of mitochondrial membrane potential incubated for 2 hrs by TMRE staining based flow cytometry; type: functional, cell-based; method in brief: as §4
A2780 [11] = assay: Induction of apoptosis in human A2780 cells assessed as depolarization of mitochondrial membrane potential at 1 uM incubated for 2 hrs by TMRE staining based flow cytometry; type: functional; method in brief: as §4
A2780 [12] = assay: Induction of apoptosis in human A2780 cells assessed as decrease in cIAP expression at 5 uM incubated for 24 hrs by proteome profiler analysis; type: functional, cell-based
Method in brief: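 A2780 cells treated 24 h with 5 µM, then apoptosis-related proteins read on an antibody array (Proteome Profiler human apoptosis array) per kit instructions.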

A2780cisR [13] = assay: Induction of apoptosis in human A2780cisR cells assessed as nuclear condensation by measuring reduced size and increased intensity of nuclei at 10 uM incubated for 24 hrs by hoechst 33342 staining based fluorescence microscopy; type: functional, cell-based
J82 [14] = assay: Induction of apoptosis in cisplatin resistant human J82 cells assessed as depolarization of mitochondrial membrane potential incubated for 2 hrs by TMRE staining based flow cytometry; type: functional, cell-based; method in brief: as §5
A2780 [15] = assay: Induction of apoptosis in human A2780 cells assessed as plasma membrane damage at 1 to 10 uM incubated for 24 hrs by propidium iodide staining based flow cytometry; type: functional, cell-based
Method in brief: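 Cells exposed to PXA for 24 h, trypsinised, pelleted at 4 °C, stained with 100 µg/ml propidium iodide, diluted in sheath fluid and read by flow cytometry. Positive control was 0.2% Triton X-100 (20 min). Three experiments, mean ± SEM.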

Homo sapiens [16] = species: Homo sapiens; assay: Ratio of IC50 for induction of mitochondrial membrane depolarization in human J82 cells to IC50 for induction of mitochondrial membrane depolarization human A2780 cells after 2 hrs by TMRE staining based flow cytometry; type: functional, cell-based; method in brief: as §4
J82 [17] = assay: Induction of apoptosis in cisplatin resistant human J82 cells assessed as accumulation in subG1 phase at 5 uM incubated for 24 hrs by propidium iodide staining based flow cytometry relative to control; type: functional
Method in brief: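 Cells plated in 24-well plates (about 100,000/well) for one day, then treated 24 h. Where used, caspase inhibitor Q-VD-OPh (20 µM) was added 1 h before. Cells lysed in hypotonic buffer (0.1% sodium citrate, 0.1% Triton X-100, 100 µg/ml propidium iodide) overnight at 4 °C in the dark. Sub-G1 fraction read by flow cytometry. Medium control, cisplatin positive control.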

K562 [18] = assay: Potency index, ratio of cisplatin IC50 to compound IC50 for antiproliferative activity in human K562 cells assessed as reduction in cell viability incubated for 72 hrs by MTT assay; type: functional; method in brief: as §3
A2780cisR [19] = assay: Antiproliferative activity against human A2780cisR cells assessed as reduction in cell viability incubated for 72 hrs by MTT assay; type: functional, cell-based; method in brief: as §2
J82 [20] = assay: Antiproliferative activity against human cisplatin resistant J82 cells assessed as reduction in cell viability incubated for 72 hrs by MTT assay; type: functional, cell-based; details: J82, 72 h; method in brief: as §2

**Q.** For CC(=O)OC[C@]12Oc3c(-c4ccc(O)c5c4O[C@@]4(COC(C)=O)C(=C(O)C[C@@H](C)[C@H]4OC(C)=O)C5=O)ccc(O)c3C(=O)C1=C(O)C[C@@H](C)[C@H]2OC(C)=O [PHOMOXANTHONE A], which Activity (A2780 [1]) is on record?
**A.** Dose-dependent effect

**Q.** And the IC50 [2]?
**A.** 5620 nM

**Q.** And the Activity (A2780cisR [3])?
**A.** inactive

**Q.** And the “Ratio IC50” value (KYSE-510)?
**A.** 2 - 10

**Q.** What about the Activity (J82 [4]) of the same molecule?
**A.** 79.3%

**Q.** And the Ratio IC50 (Homo sapiens [5])?
**A.** 3

**Q.** And the Activity (A2780 [6])?
**A.** Dose-dependent effect

**Q.** And the Activity (A2780cisR [7])?
**A.** 72.7%

**Q.** And the IC50 (K562 [8])?
**A.** 1860 nM

**Q.** What about the Activity (A2780 [9]) of the same molecule?
**A.** Active

**Q.** And the IC50 (MDA-MB-231)?
**A.** 4370 nM

**Q.** And the Activity (A2780cisR [10])?
**A.** Dose-dependent effect

**Q.** And the IC50 (A2780cisR [10])?
**A.** 860 nM

**Q.** What about the Activity (A2780 [11]) of the same molecule?
**A.** 50%

**Q.** And the Activity (A2780 [12])?
**A.** Active

**Q.** And the Activity (A2780cisR [13])?
**A.** Active

**Q.** And the Activity (J82 [14])?
**A.** Dose-dependent effect

**Q.** And the IC50 (J82 [14]; J82, 2 h)?
**A.** 2750 nM

**Q.** And the Activity (A2780 [15])?
**A.** inactive

**Q.** And the Ratio IC50 (Homo sapiens [16])?
**A.** 3

**Q.** What about the Activity (J82 [17]) of the same molecule?
**A.** 35%

**Q.** And the “Ratio IC50” value (K562 [18])?
**A.** 5

**Q.** What about the IC50 (A2780cisR [19]; read-out: IC50) of the same molecule?
**A.** 1370 to 1380 nM

**Q.** What about the IC50 (A2780cisR [19]; read-out: pIC50 (converted)) of the same molecule?
**A.** 1380 nM

**Q.** And the IC50 (J82 [20])?
**A.** 2040 nM
